The list is not random: actives were taken first. Their share in the collection is about 3.1%.
DENV2 CPE rescue: inhibitors of DENV2 cytopathic effect, primary screen, cell-based, plate reader, single concentration. DENV2-infected cells, cytopathic effect rescue. CPE inhibition, % at 9.99 µM. 1.7% of 350,000 active; in the data active = CPE inhibition above about 20%, passing the limit was not always enough; inconclusive = no clear call, values can overlap the other calls; tested in BHK-21 cells
miR122 inh: miR-122 Renilla sensor signal increase in Huh7, primary screen, miR-122 inhibitor project, cell-based, single point, plate reader. Huh7 miR-122 Renilla luciferase sensor, 48 h; neutral wells = 0, positive control = 100. activation (reporter increase), % at 12.5 µM. 0.3% of 340,000 active;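 active = mean replicate activation score at least 90 and every replicate individually at or above 90; inconclusive = only one of the two criteria met; inactive = neither criterion met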;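 also: higher luciferase means less miR-122 activity so hits act as miR-122 inhibitors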
Ecoli rRNA inh: reduced GFP signal of wild-type E. coli, primary screen, bacterial rRNA inhibitor project, GFP/RFP fluorescence, OD600, single point; 1.6% of 350,000 active; E. coli WT GFP vs humanized-ribosome RFP mutants, 24 h; hits give low values; DMSO median 0, no signal -100; AID 720706, 2013; GFP signal change (wild-type ribosome), % (concentration not given with the values);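 active = significant combined selectivity score with lowered wild-type GFP, culture density cut under 30%, mutant RFP and density less affected; inactive = any of these conditions unmet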
Cneo AK release: Cryptococcus neoformans cell lysis inducers, primary screen, AK release luminescence, single concentration. C. neoformans lysis, adenylate kinase release luminescence, 4 h; normalised: neutral wells 0, clomiphene wells 100. lysis activity, % at 15 µM. 0.2% of 360,000 active;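 active = mean lysis activity across replicates of at least 80%, whatever share of replicates individually reach that level; inactive = mean lysis activity below 80%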
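Assay system: log-phase C. neoformans yeast / Quantity: yeast cell density of 5 × 10^6 cells/mL / Medium: fresh YPD growth medium / Compound: single dose / Timing: static 4 h at 37 °C with compound, 1 h detection / Measured by: adenylate kinase release luminescence / Read-out: lysis from increased AK signal / Benchmarks: Clomiphene as positive lysis control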
E-sel inducer: E-selectin induction in HUVECs, primary screen, imaging, HUVEC, immunofluorescence imaging, single point; AID 686992, 2013; activation, % at 7.58 µM; normalized: neutral wells 0, TNF-alpha wells 100; 0.37% of 260,000 active; P16581;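 active = mean E-selectin-positive cell signal at least 10% of the positive control, reached in at least 60% of replicates, without over 20% cell loss; inconclusive = no rule given, readout overlaps actives, possibly toxicity-flagged; inactive = the rest, including those meeting only one limit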
Target sequence (P16581 whole entry, looked up): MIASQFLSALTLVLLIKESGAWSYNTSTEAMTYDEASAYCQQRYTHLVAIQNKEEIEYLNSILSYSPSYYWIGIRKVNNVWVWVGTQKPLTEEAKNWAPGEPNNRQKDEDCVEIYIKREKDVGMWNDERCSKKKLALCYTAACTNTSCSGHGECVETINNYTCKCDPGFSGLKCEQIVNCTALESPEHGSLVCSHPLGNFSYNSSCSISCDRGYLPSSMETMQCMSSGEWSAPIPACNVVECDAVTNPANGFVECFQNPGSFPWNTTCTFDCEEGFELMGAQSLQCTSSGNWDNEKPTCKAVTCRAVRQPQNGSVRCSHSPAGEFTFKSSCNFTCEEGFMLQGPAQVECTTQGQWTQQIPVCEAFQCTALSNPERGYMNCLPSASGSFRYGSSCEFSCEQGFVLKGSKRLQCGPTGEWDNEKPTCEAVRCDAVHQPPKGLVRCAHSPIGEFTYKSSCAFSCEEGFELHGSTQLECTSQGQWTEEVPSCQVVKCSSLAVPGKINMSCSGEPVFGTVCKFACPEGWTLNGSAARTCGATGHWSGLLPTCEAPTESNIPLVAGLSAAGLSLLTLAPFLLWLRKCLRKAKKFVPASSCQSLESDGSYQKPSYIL
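System: HUVEC, human umbilical vein endothelial cells; quantity: 3,000 cells/well; buffer or medium: EGM-2 medium, gelatin-coated wells; dosing: single-point compound dose; detection: immunofluorescence imaging; evaluation: % PE-positive cells; benchmarks: TNF-alpha, DMSO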
A number is an active result; 0 = inactive; ? = inconclusive; - = not tested or not shown; ! = not active in a repeat.

SMILES	DENV2 CPE rescue	miR122 inh	Ecoli rRNA inh	Cneo AK release	E-sel inducer
Cc1cccc(CN2CCN(C(=O)c3cccc4ccccc34)CC2)c1	42.7	0	0	0	-
CCC(=O)N(C)C[C@H]1Oc2cc(-c3ccccc3)ccc2S(=O)(=O)N([C@@H](C)CO)C[C@H]1C	0	0	0	0	0
C[C@@H]1CN([C@H](C)CO)C(=O)Cc2cc(NS(=O)(=O)c3cccs3)ccc2O[C@H]1CN(C)Cc1ccncc1	0	0	0	0	-
COc1ccc(CN(C)C[C@H]2OCCCC[C@H](C)Oc3ccc(NS(=O)(=O)c4ccc(Cl)cc4)cc3C(=O)N([C@@H](C)CO)C[C@@H]2C)cc1	29.6	0	0	0	-
CN(C)CCN(C(=O)c1cccc(Cl)c1)c1nc2c(Cl)cccc2s1	-	0	-	0	0
CCOC(=O)N(C)C[C@H]1OCc2cnnn2CCCC(=O)N([C@H](C)CO)C[C@H]1C	0	0	0	0	0
COCC(=O)N1CCCCN2[C@H](C1)[C@@H](c1ccc(-c3ccc(F)cc3)cc1)[C@@H]2CO	0	0	0	0	0
CCn1c(SCC(=O)Nc2ccc(N3CCOCC3)cc2)nnc1-c1ccc(OC)cc1	0	141.6	0	-	-
C[C@H](CO)N1C[C@H](C)[C@@H](CN(C)S(=O)(=O)c2cn(C)cn2)Oc2ncc(C3=CCCC3)cc2C1=O	23	0	0	0	0
CNC[C@H]1Oc2ccc(NS(=O)(=O)c3ccc(OC)cc3)cc2CC(=O)N([C@@H](C)CO)C[C@H]1C	0	0	0	0	0
COc1ccc(-c2csc(C(NC(C)=O)c3cccc(F)c3)n2)cc1 (stereo not drawn)	0	0	0	0	0
CN(C)c1ccc2c(c1)[C@@H]1C[C@H](CC(=O)NCc3ccccc3)O[C@@H](CO)[C@@H]1O2	21	0	0	0	0
O=C(CNc1ccccc1)N/N=C/c1ccc2c(c1)OCO2	0	0	0	-	31
O=C(c1cccnc1)C1Cc2ccccc2C1=O (stereo not drawn)	49	-	0	0	0
CC(=O)Nc1ccc(NC(=O)COC(=O)[C@@H]2CCCN2C(=O)c2cccs2)cc1	0	0	0	0	0
OC1(c2ccc(Cl)cc2)CCN(Cc2c[nH]c3ccccc23)CC1	56	0	0	0	0
O=C1c2ccccc2[C@@H]2C[C@@H](O)[C@H](Nc3cccc4ccccc34)CCN12	26.0	-	0	0	0
C[C@@H]1CN([C@@H](C)CO)C(=O)c2ccccc2-c2ccccc2CO[C@H]1CN(C)CC1CC1	0	-	0	0	0
N#C[C@H]1N[C@H](CO)[C@H]1c1ccc(C#Cc2ccc(F)cc2)cc1	55	-	0	0	0
CCC(=O)Nc1ccc(C(=O)Nc2cccc(C)n2)cc1	-	218	-	-	-
COC(=O)C[C@@H]1CC[C@@H]2[C@H](COC[C@@H](O)CN2S(=O)(=O)c2ccc(F)cc2)O1	0	0	0	0	0
O=C([C@@H]1[C@@H](CO)[C@@H]2Cn3c(cccc3=O)[C@H]1N2C(=O)CC1CC1)N1CCCCC1	148	-	0	0	0
C[C@H](CO)N1C[C@H](C)[C@@H](CN(C)C(=O)Nc2cccc3ccccc23)Oc2c(cccc2N(C)C)C1=O	21	0	0	83	0
C[C@@H]1CN([C@@H](C)CO)C(=O)c2cc(NC(=O)c3ccncc3)ccc2O[C@@H](C)CCCCO[C@@H]1CN(C)S(=O)(=O)c1cn(C)cn1	0	0	0	0	0
Cc1noc(C)c1S(=O)(=O)Nc1ccc2c(c1)C(=O)N([C@H](C)CO)C[C@H](C)[C@H](CN(C)Cc1ccc(C(=O)O)cc1)OCCCC[C@H](C)O2	0	0	0	0	0
SMILES	DENV2 CPE rescue	miR122 inh	Ecoli rRNA inh	Cneo AK release	E-sel inducer
COc1ccccc1NC(=O)C(C)OC(=O)C1CC(=O)N(c2ccc3c(c2)OCCO3)C1 (stereo not drawn)	0	0	0	0	107
O=C(/C=C/Nc1ccc(Oc2ccccc2)cc1)c1ccco1	0	0	-25.0	-	-
O=C(C[C@@H]1CC[C@@H](NC(=O)c2cccnc2)[C@@H](CO)O1)NCCN1CCCCC1	0	-	0	93	0
COCC(=O)N1CC(=O)N2[C@@H](CO)[C@@H](c3ccc(-c4cccnc4)cc3)[C@@H]2C1	0	-	0	-	0
CCO[C@H]1OC(C(=O)NC2CC2)=C[C@@H](c2ccc(C(F)(F)F)cc2)[C@@H]1CCCO	25!	0	0	0	0
OCC1CCCN(C(=S)Nc2ccc(OC(F)F)cc2)C1 (stereo not drawn)	-	0	0	0	-
C[C@H](CO)N1C[C@H](C)[C@@H](CN(C)Cc2ccc(Oc3ccccc3)cc2)Oc2cc(Br)ccc2S1(=O)=O	25.0!	0	0	0	0
Cc1cc(C(=O)CSc2nnnn2-c2ccc(O)cc2)c(C)n1C	0	0	-26	-	-
Cc1ccc(NC(=O)c2cc(-c3cc(Cl)ccc3C)n[nH]2)cc1NS(C)(=O)=O	27	0	0	0	0
CCOC(=O)c1c(C)[nH]c(C(=O)COC(=O)c2cnc(C)cn2)c1C	-	0	-	0	-
COCC(=O)Nc1ccc2c(c1)OC[C@@H](C)N(CC1CCCCC1)C[C@@H](C)[C@@H](OC)CN(C)C2=O	-	-	0	-	-
C[C@H](CO)N1C[C@H](C)[C@H](CN(C)Cc2ccccc2)OCc2cn(nn2)CCCC1=O	-	0	0	-	0
C[C@H]1CN([C@@H](C)CO)C(=O)c2cc(-c3ccc(C#N)cc3)cnc2O[C@@H]1CN(C)CC1CCCCC1	0	0	0	0	0
CC=Cc1ccc2n(c1=O)C[C@H]1[C@H](CO)[C@@H](C(=O)NCCC)N(C(=O)CC3CC3)[C@@H]21 (mixture of isomers)	0	0	0	0	0
CC(=O)N1CC[C@@H]2[C@@H](CO)Nc3ccc(-c4cccc(F)c4)cc3[C@@H]21	28.6	0	0	0	0

Bioassay records (PubChem BioAssay)
